In PMC4690987 (Journal of Medicinal Chemistry, 2015):

Columns and labels:
Cytotoxicity assay = type: cell-based; details: human, uninfected (mock-infected) TZM-bl cells
Method in brief: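 Run in parallel with the antiviral assay, under the same conditions but on uninfected TZM-bl cells (1 ×10^4 cells/well, seeded overnight, test compound in serial dilution, 37 °C, 48 h). Viability was read by MTT absorbance. CC50 was the concentration that reduced absorbance of mock-infected cells by 50%.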

HIV-1 NL4-3 strain = experiment: Antiviral assay in HIV-1 infected TZM-bl cells; type: cell-based; details: for antiviral or cytotoxic activity: HIV-1 NL4-3; for SI HIV-1 strain NL4-3: CC50 value/IC50 value
Method in brief: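 TZM-bl cells (HeLa expressing CD4 and CCR5, with LTR-driven luciferase and β-galactosidase) were seeded at 1 ×10^4 cells/well in DMEM/10% FBS and left to adhere overnight. Cells were infected with HIV-1 NL4-3 or BaL at MOI 0.5, treated with serial dilutions of test compound, and incubated at 37 °C for 48 h. IC50 was taken as 50% inhibition of LTR-luciferase signal. CC50 came from parallel MTT on mock-infected cells. SI = CC50/IC50.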

LTR-IV G4 [1] = experiment: SPR analysis; parameters: species or system HIV-1; details: read-out: KD LTR-IV G4 (SPR); 25 °C, HEPES-KCl buffer, 1:1 binding model
Method in brief: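 5′-biotinylated oligonucleotides folded (95 °C for 5 min, cooled to room temperature), diluted to 30 nM and captured on a streptavidin chip to about 500 RU, with an empty reference cell. Running buffer was 0.01 M HEPES pH 7.4, 0.2 M KCl, 3 mM EDTA. Test compound run at 25–200 nM, 30 μL/min, with 280 s contact and 360 s dissociation. Surface regenerated with 10 mM glycine pH 2.0. Sensorgrams buffer-corrected and fitted to a 1:1 model. At least two independent runs, χ2 below 0.2.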

LTR-IV G4 [2] = experiment: FRET melting assay; type: binding, HIV-1; details: for stabilization (ΔTm, FRET) at 4-fold c-exNDI:DNA molar ratio: 25 °C is the maximum increase measurable, data not shown
Method in brief: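 Oligonucleotide labelled with FAM at the 5′ end and TAMRA at the 3′ end, 0.25 μM, folded in lithium cacodylate buffer with 100 mM potassium, plus equimolar test compound. After equilibration at 4 °C, FAM emission was followed from 30 to 95 °C at 1 °C/min. Profiles were normalized, and Tm was the temperature at 0.5 normalized fluorescence.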

HIV-1 NL4-3 = experiment: HIV-1 entry assay; type: cell-based; details: TZM-bl cells, virus production at 31 h pi; 2 50–100 nM, AZT 0.5 μg/mL, DS 100 μg/mL
Method in brief: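 TZM-bl cells (HeLa stably expressing CD4, CCR5 and HIV-1 LTR-driven luciferase) were grown in DMEM/10% FBS. Cells were seeded at 1 × 10^4 per well and allowed to adhere overnight, then infected with HIV-1 NL4-3 at MOI 0.5 and kept at 37 °C. Test compound or reference agents were added at 0, 1 or 2 h pi. At 31 h cells were PBS-washed and virus production was read as LTR-luciferase RLU.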

[3] = cited from earlier work

SMILES | CC50 (Cytotoxicity assay) [nM] | Kd (LTR-IV G4 [1]) [nM] | SI HIV-1 strain NL4-3 (HIV-1 NL4-3 strain) | other results
C[N+](C)(C)CCCn1c(=O)c2cc(Br)c3c(=O)n(CCC[N+](C)(C)C)c(=O)c4c5[nH]c6ccccc6[nH]c5c(c1=O)c2c34.[I-].[I-] [Compound 11] | > 5000 | 12.9 | – | antiviral or cytotoxic activity (HIV-1 NL4-3 strain): did not display any antiviral or cytotoxic activity; stabilization (ΔTm, FRET) at 4-fold c-exNDI:DNA molar ratio (LTR-IV G4 [2]): above 25 °C
CN(C)CCCn1c(=O)c2cc(Br)c3c(=O)n(CCCN(C)C)c(=O)c4c5[nH]c6ccc([N+](=O)[O-])cc6[nH]c5c(c1=O)c2c34 [Compound 5] | 439 ± 10.7 | 5.9 | – | IC50 (HIV-1 NL4-3 strain; read-out: IC50 HIV-1 strain NL4-3, MOI 0.5, 48 h, LTR-luciferase signal): 23 ± 1.3 nM
CN(C)CCCNc1cc2c(=O)n(CCCN(C)C)c(=O)c3c4[nH]c5ccccc5[nH]c4c4c(=O)n(CCCN(C)C)c(=O)c1c4c23 [Compound 9] | 1760 ± 62.5 | – | 2.2 | –
Cc1cn([C@H]2C[C@H](N=[N+]=[N-])[C@@H](CO)O2)c(=O)[nH]c1=O [AZT, Zidovudine] | – | – | – | antiviral activity as a function of time of addition (0, 1, 2 h pi) (HIV-1 NL4-3): maintaining activity from 0 to 2 h pi
CN(C)CCCn1c(=O)c2ccc3c(=O)n(CCCN(C)C)c(=O)c4c5[nH]c6cc(C(=O)O)ccc6[nH]c5c(c1=O)c2c34 [Compound 6] | > 5000 | – | >5 | pKa of the (CH2)3NHMe2+ moieties [3]: > 8.1
C[N+](C)(C)CCCn1c(=O)c2ccc3c(=O)n(CCC[N+](C)(C)C)c(=O)c4c5[nH]c6ccccc6[nH]c5c(c1=O)c2c34.[I-].[I-] [Compound 10] | > 5000 | 1.7 | – | antiviral or cytotoxic activity (HIV-1 NL4-3 strain): did not display any antiviral or cytotoxic activity; stabilization (ΔTm, FRET) at 4-fold c-exNDI:DNA molar ratio (LTR-IV G4 [2]): above 25 °C; difference in stabilization of LTR-IV G4s vs hTel G4 (LTR-IV G4 [2]; FRET, equimolar amounts): ≥ 6 °C
CN(C)CCCn1c(=O)c2cc(Br)c3c(=O)n(CCCN(C)C)c(=O)c4c5[nH]c6ccc(C(=O)O)cc6[nH]c5c(c1=O)c2c34 [Compound 7] | > 5000 | 21.6 | >6 | pKa of the (CH2)3NHMe2+ moieties [3]: > 8.1
